pIC50: −log10 of the molar value. The source made the active and inactive calls. No cut-off for these calls is given here.

Data set [1] concerns the target 3',5'-cyclic-AMP phosphodiesterase 4D (Homo sapiens, UniProt Q08499). As to the kind of experiment: Inhibition of human PDE4D2 (86 to 413 residues) catalytic domain using [3H]-cAMP as substrate after 15 mins by liquid scintillation counting method.
Data set [2] is described as follows: Metal chelating activity of the compound assessed as formation of cupric-compound complex at 50 uM after 30 mins by UV-vis spectrophotometric analysis. The essentials: (§1)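 UV-vis absorption spectra of compound (50 µM) were recorded in HEPES buffer alone and with 50 µM CuSO4, ZnCl2, FeSO4 or FeCl3, and spectral changes were assessed.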
Data set [3] is described as follows: Metal chelating activity of the compound assessed as formation of zinc-compound complex at 50 uM after 30 mins by UV-vis spectrophotometric analysis. The essentials:
as §1

Data set [4] can be described thus: Metal chelating activity of the compound assessed as formation of ferric-compound complex at 50 uM after 30 mins by UV-vis spectrophotometric analysis. The essentials: as §1
A further data set deals with SH-SY5Y. The data set is described as follows: Cytotoxicity against human SH-SY5Y cells assessed as effect on cell viability at 10 uM after 24 hrs by MTT assay. It counts as cell-based. The essentials: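 SH-SY5Y viability was measured by MTT after exposure to compounds at 10 µM. Results are percent of vehicle control from three independent experiments.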
Data set [5] can be described thus: Metal chelating activity assessed as inhibition of Cu(II)-induced amyloid beta (1 to 42 residues) aggregation at 25 uM after 24 hrs by thioflavin-T fluorescence assay (reference value: 156%). The arrangement: scale not given: the % may be the effect or the level left. The essentials:
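Aβ1-42 was incubated with CuSO4 with or without compound, and thioflavin T fluorescence was read. Fluorescence is given as percent of Aβ alone, as mean ± SD of three independent experiments.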

Data set [6] can be described thus: Acute Toxicity in C57BL/6 mouse assessed as abnormal behavior up to 2000 mg/kg, ig measured over 14 days. Format: organism-based. Conditions: in vivo, po, 336 h. The essentials:
(§2)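 Mice given a single intragastric dose of test compound at various dosages, then observed for 14 days for death and abnormal behaviour. On day 14, animals were sacrificed and heart, liver, lungs and kidneys examined.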

A short description of data set [7]: Cardiotoxicity in C57BL/6 mouse assessed as abnormal changes up to 2000 mg/kg, ig after 14 days by microscopic analysis. Format: toxicity, organism-based. The settings on record: in vivo, po, 336 h. The essentials: as §2
Data set [8] can be described thus: Nephrotoxicity in C57BL/6 mouse assessed as abnormal changes up to 2000 mg/kg, ig after 14 days by microscopic analysis. It counts as toxicity, organism-based. Conditions: in vivo, po, 336 h. The essentials: as §2
A further data set concerns Mus musculus. As to the kind of experiment: Neuroprotection in amyloid beta (25 to 35 residues) induced C57BL/6J mouse model of Alzheimer's disease assessed as reduction in ratio of apoptotic neuron in DG hippocampus region at 30 mg/kg/day, ig administered for 26 consecutive days by hematoxylin and eosin staining-based light microscopic analysis (reference value: 55.8 +/- 7.2%). It counts as ADME, organism-based. The arrangement: scale not given: the % may be the effect or the level left. The settings on record: in vivo, po. The essentials: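 Hippocampal CA1, CA3 and DG neurons were stained with H&E after the Aβ25-35 ICV model and 26-day intragastric dosing. Denatured cell index = denatured cells/total cells, n = 5. Values are mean ± SD, two-way ANOVA versus model.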

3',5'-cyclic-AMP phosphodiesterase 4D, sequence (Q08499 whole entry, the tested form may be a part): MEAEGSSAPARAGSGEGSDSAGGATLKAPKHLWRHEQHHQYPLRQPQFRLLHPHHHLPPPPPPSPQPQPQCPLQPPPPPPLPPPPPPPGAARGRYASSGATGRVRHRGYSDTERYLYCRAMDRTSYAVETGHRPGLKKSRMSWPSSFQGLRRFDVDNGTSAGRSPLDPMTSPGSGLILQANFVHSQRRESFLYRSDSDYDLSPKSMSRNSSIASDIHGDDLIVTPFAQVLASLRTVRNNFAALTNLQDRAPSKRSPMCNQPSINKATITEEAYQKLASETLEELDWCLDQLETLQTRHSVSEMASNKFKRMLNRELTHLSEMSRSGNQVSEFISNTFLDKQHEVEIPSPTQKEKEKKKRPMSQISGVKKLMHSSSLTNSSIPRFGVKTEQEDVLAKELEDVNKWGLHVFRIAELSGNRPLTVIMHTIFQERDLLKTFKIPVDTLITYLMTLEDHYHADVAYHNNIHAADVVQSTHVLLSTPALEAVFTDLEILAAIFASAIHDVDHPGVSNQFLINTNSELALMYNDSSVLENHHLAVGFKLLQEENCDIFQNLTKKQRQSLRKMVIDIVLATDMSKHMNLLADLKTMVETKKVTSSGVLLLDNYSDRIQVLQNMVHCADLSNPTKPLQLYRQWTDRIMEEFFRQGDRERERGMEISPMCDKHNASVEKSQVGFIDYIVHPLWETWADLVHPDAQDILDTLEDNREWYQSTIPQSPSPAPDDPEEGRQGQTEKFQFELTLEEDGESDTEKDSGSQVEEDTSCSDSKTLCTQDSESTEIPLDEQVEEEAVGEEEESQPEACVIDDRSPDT

One may read the pIC50 as the negative decadic logarithm of the IC50, by convention in mol/L. In the case of `COc1ccc(C(=O)Nc2ccc(O)c3ncccc23)cc1OC1CCCC1.Cl`, the negative logarithm of the IC50 (pIC50) in data set [1] was 6.31. The outcome in [2], in data set [3] and in [4] was Active. Further, the Activity result is “Non-Toxic” in the data set on SH-SY5Y; 46% in [5]; “Non-Toxic” in data set [6]; “Non-Toxic” in data set [7]; “Non-Toxic” in [8]; 26.8% with Mus musculus.
